Like-named read-outs stand apart in the source and are kept apart here.
Columns and labels:
[1] = target: T1, α2A-AR (Homo sapiens, UniProt P08913); assay: Saturation binding assay of the radioligand; details: read-out: KD α2A-AR
T1 sequence (P08913 1-465): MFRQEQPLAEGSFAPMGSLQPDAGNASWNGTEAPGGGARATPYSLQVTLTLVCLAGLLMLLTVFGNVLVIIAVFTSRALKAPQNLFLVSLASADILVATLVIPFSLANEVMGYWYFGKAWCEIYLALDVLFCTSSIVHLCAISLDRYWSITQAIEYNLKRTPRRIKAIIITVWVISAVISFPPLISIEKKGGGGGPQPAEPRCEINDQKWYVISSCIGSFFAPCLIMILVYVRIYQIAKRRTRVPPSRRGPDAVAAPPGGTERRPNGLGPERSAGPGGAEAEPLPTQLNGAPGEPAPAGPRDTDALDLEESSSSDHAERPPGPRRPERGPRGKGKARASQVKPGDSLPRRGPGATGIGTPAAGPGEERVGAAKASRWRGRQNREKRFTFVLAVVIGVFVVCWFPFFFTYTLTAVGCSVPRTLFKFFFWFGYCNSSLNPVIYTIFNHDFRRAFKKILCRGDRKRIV
Summary of the method: (§1)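 Saturation binding used membranes from COS-7 cells transiently expressing each human α2-AR subtype. Membranes were incubated 1 h at room temperature with 0.1–10 nM [125I]-PIC in 50 mM Tris-HCl/120 mM sucrose. […] Reactions were stopped with PBS and filtered through GF/B. Radioactivity was counted and KD came from nonlinear regression.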

[2] = target: T2, α2C-AR (Homo sapiens, UniProt P18825); assay: Saturation binding assay of the radioligand; details: read-out: KD α2C-AR
T2 sequence (P18825 1-462): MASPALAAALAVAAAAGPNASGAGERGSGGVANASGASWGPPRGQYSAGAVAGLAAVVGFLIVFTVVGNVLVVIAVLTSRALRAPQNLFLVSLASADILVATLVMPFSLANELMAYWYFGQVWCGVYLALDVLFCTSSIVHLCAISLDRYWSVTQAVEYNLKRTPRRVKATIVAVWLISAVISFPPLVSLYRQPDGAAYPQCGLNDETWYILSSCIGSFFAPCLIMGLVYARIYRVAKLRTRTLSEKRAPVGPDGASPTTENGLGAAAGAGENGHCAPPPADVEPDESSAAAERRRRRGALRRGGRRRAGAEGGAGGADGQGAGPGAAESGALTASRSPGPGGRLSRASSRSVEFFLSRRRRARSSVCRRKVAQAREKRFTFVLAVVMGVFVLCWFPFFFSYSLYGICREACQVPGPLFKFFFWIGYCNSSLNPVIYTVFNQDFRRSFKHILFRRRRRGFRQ
Summary of the method: as §1

[3] = target: T1, α2A-AR; assay: cAMP-Glo assay, forskolin induced cAMP accumulation in transfected COS-7 cells; type: cell-based
[4] = tested on: CHO cells; details: cited from earlier work

Clc1cc(I)cc(Cl)c1NC1=NCCN1 [[^125I]-PIC, [^125I]-paraiodoclonidine]
Kd [1]: 0.209 ± 0.06 nM
Kd [2]: 0.802 ± 0.053 nM

NC[C@H](O)c1ccc(O)c(O)c1 [norepinephrine]
effect on cAMP production ([3]; higher concentrations (10^−3-10^−7M)): stimulated the expression of cAMP
effect on cAMP production ([3]; lower concentrations (10^−10-10^−8M)): inhibited the production of cAMP

Cc1ccc(N(CC2=NCCN2)c2cccc(O)c2)cc1 [phentolamine]
effect on the production of cAMP, compound alone ([3]; forskolin, no norepinephrine): did not have any effect

CNC[C@H](O)c1ccc(O)c(O)c1 [epinephrine]
effect on cAMP production ([4]; from 10^−7 to 10^−6 M): increase
effect on cAMP production ([4]; from 10^−9 to 10^−8 M): inhibition
